We go through 53 compounds from PubChem BioAssay AID1242 (PCMD, 2008).

About 20 (0.02%) of roughly 120,000 compounds were called active. This is one part of a sample in which actives are shown more often than they occur.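 The calls were made as follows: active = inhibition above 30.3% in the primary screen of four-compound pools, then above 30% when the compound was retested; inconclusive = passed the primary limit but could not be retested; inactive = the rest.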

For orientation: inhibition means the change of the read-out against control, counted positive when it falls.

This assay is described as follows: clotrimazole potentiators killing C. albicans biofilm, primary screen, 4-compound mixtures (AID 1242).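 Also: compounds exposed to preformed 24 h biofilms for 48 h; 0% = untreated biofilm control and 100% = clotrimazole plus chlorhexidine kill blank.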 The following applies: C. albicans biofilm persisters + clotrimazole, fluorescence viability, primary screen in compound mixtures, stronger effect = higher value. The procedure, abridged:
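System: C. albicans CAF4-2 wild-type biofilms; Medium: RPMI/MOPS medium, pH 7.0; Reagent: Clotrimazole, 50 µg/mL; Times: biofilm formation 24 h, compound exposure 48 h, 37 °C; Detection: 2-h Alamar Blue fluorescence, 535/590 nm excitation/emission; Evaluation: percent inhibition of biofilm viability.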

[1] abbreviates: measured here: individual compound retest, at 61 µM.

Regarding `COc1ccc(C)cc1NC(=O)NCc1ccccn1`, the inhibition (at 7.6 µM unless noted) is 16.2% (inactive).

With `CC(/C=C/c1ccco1)=N/NC(=O)C1COc2ccccc2O1` (stereo not given), the inhibition (at 7.6 µM unless noted) is 16.1% (inactive).

As for `COc1ccc(-n2c(C)nn(CC3CC3)c2=O)cc1`, the inhibition (at 7.6 µM unless noted) is -10.4% (inactive).

As for `Cc1ccnc2nc(C(=O)OCC(=O)N(CC(C)C)CC(C)C)nn12`, where the note is “at 7.6 µM unless noted”, the inhibition is 6.65% (inactive).

Consider `CNC(=S)N1CCC(NC(=O)C(Cc2ccc(F)cc2)NC(C)=O)CC1` (stereo not given), for which the inhibition (at 7.6 µM unless noted) was 5.74% (inactive).

With `COc1ccc(CC(=O)NCc2nnc(SCC(=O)Nc3nccs3)n2C)cc1`, the inhibition (at 7.6 µM unless noted) was 7.45% (inactive).

For `CCOC(=O)CN/C=C(\C#N)c1ccc(F)cc1`, the inhibition (at 7.6 µM unless noted) was 12.8% (inactive).

`O=C(Nc1ccc(Cl)cc1)/C(=C1\CCCN1)[N+](=O)[O-]`: the inhibition (at 7.6 µM unless noted) was 18.1% (inactive).

For the compound `O=C(CSc1nnc(SCc2ccc(F)cc2)s1)Nc1ccc(C(=O)O)cc1`, the inhibition (at 7.6 µM unless noted) was 12.3% (inactive).

As to `COC(=O)c1nn(-c2cccc(Cl)c2)ccc1=O`, the inhibition (at 7.6 µM unless noted) was 12.6% (inactive).

For the compound `CCOC(=O)CCNC(=O)N1CCCC(C(=O)c2ccccc2SC)C1` (stereo not given), the inhibition (at 7.6 µM unless noted) was 27% (inactive).

On to `CN1C=CC=C/C1=C1\SC(=S)N(Cc2ccccc2)C1=O`, for which, for the setting “at 7.6 µM unless noted”, the inhibition is 20.5% (inactive).

As to `COCCN1C2=C(COC(C)(C)C2)C(=S)NC1c1ccccc1` (stereo not given), the inhibition (at 7.6 µM unless noted) is 14% (inactive).

As for `CC(=O)NCC(=O)N1CCCC(C(=O)c2ccc3c4c(cccc24)CC3)C1` (stereo not given), the inhibition (at 7.6 µM unless noted) is 0.67% (inactive).

As to `CC(=O)NC(NC(=S)Nc1c(C)n(C)n(-c2ccccc2)c1=O)C(Cl)(Cl)Cl` (stereo not given), under “at 7.6 µM unless noted”, the inhibition is 12% (inactive).

For the compound `COc1ccc(/C=C/CN2CCCC(C(=O)c3cc(F)ccc3F)C2)cc1` (stereo not given), the inhibition (at 7.6 µM unless noted) is 8.39% (inactive).

In the case of `C/C=N/N(c1ccccc1)c1ccccc1`, where the note is “at 7.6 µM unless noted”, the inhibition is 26.1% (inactive).

For the compound `O=C(Nc1ccccc1C(=O)O)c1cc(S(=O)(=O)N2CCCCC2)cs1`, the inhibition (at 7.6 µM unless noted) was -7.15% (inactive).

`O=C(Nc1ccc(S(=O)(=O)Nc2nccs2)cc1)c1cc(=O)[nH]c2ccccc12`: the inhibition (at 7.6 µM unless noted) is 21.7% (inactive).

Regarding `O=C(Cc1ccc(Cl)cc1)NCc1nc(-c2ccccc2)no1`, the inhibition (at 7.6 µM unless noted) was 11.6% (inactive).

Take `COC(=O)C1=C(C(=O)OC)C(c2cc([N+](=O)[O-])ccc2O)c2sc(=O)[nH]c2S1` (stereo not given): where the note is “at 7.6 µM unless noted”, the inhibition was 12.9% (inactive).

Regarding `COc1ccc(C2CC(c3cccs3)=NN2C(=O)CSc2nnc(N)s2)cc1OC` (stereo not given), the inhibition (at 7.6 µM unless noted) was 2.04% (inactive).

Consider `Cc1ccc(Cl)cc1NC(=O)COC(=O)CC(C)(C)C`, for which, under “at 7.6 µM unless noted”, the inhibition is 18.1% (inactive).

On to `CC(C)(C)OC(=O)NCCCCCC(=O)N/N=C/c1coc2ccccc2c1=O`, for which the inhibition (at 7.6 µM unless noted) was 21.8% (inactive).

Consider `CCC(C)(C)NC(=O)CN(Cc1cccs1)C(=O)CNS(=O)(=O)c1ccc(F)cc1`, for which the inhibition (at 7.6 µM unless noted) is 7.21% (inactive).

Take `COc1cccc2c(N/N=C/c3ccco3)cc(C)nc12`: the inhibition (at 7.6 µM unless noted) is 8.66% (inactive).

For `COc1cccc(C2Nc3cccc4cccc(c34)N2)c1`, the inhibition (at 7.6 µM unless noted) was 25.2% (inactive).

In the case of `O=C(NC1CCCCC1)c1cc(C2CC2)on1`, the inhibition (at 7.6 µM unless noted) was 7.38% (inactive).

For the compound `CCCCC(NC(=O)c1cccc(Br)c1)C(=O)O` (stereo not given), the inhibition (at 7.6 µM unless noted) is 22.6% (inactive).

On to `CCOC(=O)c1cc(-c2ccc(F)cc2)n(CC(=O)NCc2ccccn2)c1C`, for which the inhibition (at 7.6 µM unless noted) was 14% (inactive).

With `CCC(=O)/C=C1\Sc2ccccc2N1CC`, the inhibition (at 7.6 µM unless noted) is 17% (inactive).

Take `CCN1/C(=C/c2ccc3ccc(C)cc3[n+]2CC)Sc2ccccc21`: the inhibition (at 7.6 µM unless noted) is 9.78% (inactive).

Turning to `CCN1/C(=C\c2ccc3ccccc3[n+]2CC)Sc2cc(C)ccc21`, the inhibition by setting is: (at 7.6 µM) 31.3% (active); under setting [1], 72.3%.

For `C#CCNc1ccc(C(=O)OCC)cc1`, where the note is “at 7.6 µM unless noted”, the inhibition is 15.4% (inactive).

With `CC1CC(C)CN(CCC(=O)Nc2ccc3c(c2)CCC3)C1` (stereo not given), the inhibition (at 7.6 µM unless noted) is 16.6% (inactive).

In the case of `C=CCN1CC(C)/C(=N\O)CC1C` (stereo not given), the inhibition (at 7.6 µM unless noted) is 26.7% (inactive).

As for `O=C(NCCCN1CCOCC1)c1ccccc1NS(=O)(=O)c1ccc(Br)cc1`, for the setting “at 7.6 µM unless noted”, the inhibition was 20.1% (inactive).

Regarding `CC(OC(=O)c1ccccc1OCc1ccc(Cl)cc1)C(N)=O` (stereo not given), the inhibition (at 7.6 µM unless noted) was 9.56% (inactive).

With `COc1ccc(NC(=O)CSc2nc(C)cs2)cc1`, the inhibition (at 7.6 µM unless noted) is -9.15% (inactive).

For `Cc1ccc2cc(/C=N/NC(=O)[C@@H]3CCCN3)c(Cl)nc2c1`, the inhibition is 36% (inactive) (at 7.6 µM) and -44.1% under setting [1].

Turning to `COc1ccc(C(=O)N/N=C(\C)CC(=O)Nc2ccc(Cl)cn2)cc1`, for the setting “at 7.6 µM unless noted”, the inhibition is 14.5% (inactive).

As for `CC(C)Cc1nc(Cl)c(C#N)c2c1CCC2`, where the note is “at 7.6 µM unless noted”, the inhibition was 20.6% (inactive).

With `Cc1nc(N)[nH]c(=O)c1Oc1cccc(C(F)(F)F)c1`, the inhibition (at 7.6 µM unless noted) is 25.2% (inactive).

With `CCn1ccnc1CN1CCCC(C(=O)c2ccc3c4c(cccc24)CC3)C1` (stereo not given), for the setting “at 7.6 µM unless noted”, the inhibition is 13.8% (inactive).

Take `CC(=O)Nc1ccc(S(=O)(=O)Nc2nccc(/C=C/c3ccccc3F)n2)cc1`: the inhibition (at 7.6 µM unless noted) is 25.1% (inactive).

On to `COc1ccc(CCNC(=O)C(=O)NCc2ccccc2C)cc1OC`, for which the inhibition (at 7.6 µM unless noted) is 25.3% (inactive).

For `COCCNc1nc(-c2ccccc2)nc2c1oc1ccccc12`, under “at 7.6 µM unless noted”, the inhibition is 17.2% (inactive).

In the case of `O=C(NCC1CCCO1)c1ccccc1-c1nc(-c2ccccc2Cl)no1` (stereo not given), the inhibition (at 7.6 µM unless noted) is 16.1% (inactive).

As for `Cc1cc(NC(=O)CSCc2ccccc2C)no1`, for the setting “at 7.6 µM unless noted”, the inhibition was 13.5% (inactive).

In the case of `O=C(NCCCN1CCOCC1)c1ccc([N+](=O)[O-])cc1[N+](=O)[O-]`, the inhibition (at 7.6 µM unless noted) is 15.2% (inactive).

Take `O=C(NCCN1CCOCC1)Nc1cccc(Cl)c1`: the inhibition (at 7.6 µM unless noted) was 20.6% (inactive).

Take `O=C(CCC(=O)N1CCCC1)Nc1ccc([N+](=O)[O-])cc1`: the inhibition (at 7.6 µM unless noted) is 11.9% (inactive).

Regarding `COc1ccc(Cn2c(O)c(/C=C3/C=CC=N3)c(=O)[nH]c2=O)cc1`, the inhibition (at 7.6 µM unless noted) was 11.9% (inactive).
